Converted amounts (≈) assume the structure as drawn.
What was measured:
[1] = Mean residence time in Sprague-Dawley rat at 5 mg/kg, iv; format: ADME, organism-based; parameters: dose 5 mg/kg, route intravenous; conditions: in vivo
Outline: (§1)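 Male SD rats, 220−250 g, 6−8 weeks old, n = 3, fasted overnight and for 6 h after dosing. Dosed in 5% Tween in water, 5 mg/kg iv or 15 mg/kg po. Serial retrobulbar blood samples into EDTA-K₂ tubes; plasma levels by HPLC. Parameters from mean plasma concentration by noncompartmental analysis.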

[2] = Tmax in Sprague-Dawley rat at 15 mg/kg, po; format: ADME, organism-based; parameters: dose 15 mg/kg, route oral; conditions: in vivo; outline: as §1
[3] = Volume of distribution at steady state in Sprague-Dawley rat at 5 mg/kg, iv; format: ADME, organism-based; parameters: dose 5 mg/kg, route intravenous; conditions: in vivo, read-out: Vdss; outline: as §1
[4] = tested on: Staphylococcus epidermidis; experiment: Antibacterial activity against methicillin-resistant Staphylococcus epidermidis at 320 ug/ml after 24 hrs by Oxford cup assay; format: functional; conditions: read-out: IZ
Outline: (§2)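 Oxford cup diffusion using clinical isolates. Inocula are made in 0.9% saline to a McFarland standard and spread on nutrient agar. […] Inhibition zone diameter is measured after 24 h at 37 °C. Run in triplicate.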

[5] = Elimination half life in Sprague-Dawley rat at 5 mg/kg, iv; format: ADME, organism-based; parameters: dose 5 mg/kg, route intravenous; conditions: in vivo, read-out: beta t1/2 (converted); outline: as §1
[6] = tested on: Staphylococcus epidermidis; experiment: Antibacterial activity against methicillin-resistant Staphylococcus epidermidis at 160 ug/ml after 24 hrs by Oxford cup assay; format: functional; conditions: read-out: IZ; outline: as §2
[7] = Clearance in Sprague-Dawley rat at 15 mg/kg, po; format: ADME, organism-based; parameters: dose 15 mg/kg, route oral; conditions: in vivo; outline: as §1
Staphylococcus aureus [8] = experiment: Antibacterial activity against methicillin-resistant Staphylococcus aureus after 48 hrs by agar dilution method; format: functional
Outline: (§3)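 Agar dilution per NCCLS using clinical isolates. Compound DMSO/water solutions are 2-fold serially diluted in water, then mixed 1:10 into hot Mueller–Hinton agar. Inocula come from blood slants, adjusted to about 10⁵−10⁶ cfu/mL in 0.90% saline, and spotted at 10 μL. Plates incubated at 36.5 °C for 48 h. MIC is the lowest concentration giving complete growth inhibition. Run in triplicate at pH 7.40.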

Staphylococcus aureus [9] = experiment: Antibacterial activity against methicillin-resistant Staphylococcus aureus at 160 ug/ml after 24 hrs by Oxford cup assay; format: functional; conditions: read-out: IZ; outline: as §2
Streptococcus agalactiae [10] = experiment: Antibacterial activity against Streptococcus agalactiae at 320 ug/ml after 24 hrs by Oxford cup assay; format: functional; conditions: read-out: IZ
Outline: (§4)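 Oxford cup diffusion: saline inoculum set by McFarland standard, spread on nutrient agar plates. […] Inhibition zone measured after 24 h at 37 °C; triplicate.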

[11] = Mean residence time in Sprague-Dawley rat at 15 mg/kg, po; format: ADME, organism-based; parameters: dose 15 mg/kg, route oral; conditions: in vivo; outline: as §1
[12] = Tmax in Sprague-Dawley rat at 5 mg/kg, iv; format: ADME, organism-based; parameters: dose 5 mg/kg, route intravenous; conditions: in vivo; outline: as §1
Rattus norvegicus = experiment: Volume of distribution at steady state in Sprague-Dawley rat at 15 mg/kg, po; format: ADME, organism-based; parameters: dose 15 mg/kg, route oral; conditions: in vivo; outline: as §1
Streptococcus agalactiae [13] = experiment: Antibacterial activity against Streptococcus agalactiae at 160 ug/ml after 24 hrs by Oxford cup assay; format: functional; conditions: read-out: IZ; outline: as §4
Escherichia coli [14] = experiment: Antibacterial activity against Escherichia coli after 48 hrs by agar dilution method; format: functional
Outline: (§5)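 Agar dilution per NCCLS on Mueller–Hinton agar; compound in DMSO/water, 2-fold serial dilutions in distilled water, 2 mL dilution mixed into 18 mL hot agar. Clinical isolates from blood slants, adjusted to about 10⁵−10⁶ cfu/mL in 0.90% saline; 10 μL spotted. Incubated 36.5 °C for 48 h; MIC = lowest concentration giving complete growth inhibition. Triplicate runs.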

Staphylococcus aureus [15] = experiment: Antibacterial activity against methicillin-resistant Staphylococcus aureus at 320 ug/ml after 24 hrs by Oxford cup assay; format: functional; conditions: read-out: IZ; outline: as §2
Escherichia coli [16] = experiment: Antibacterial activity against Escherichia coli at 160 ug/ml after 24 hrs by Oxford cup assay; format: functional; conditions: read-out: IZ; outline: as §4
[17] = tested on: Staphylococcus epidermidis; experiment: Antibacterial activity against methicillin-resistant Staphylococcus epidermidis after 48 hrs by agar dilution method; format: functional; outline: as §3
[18] = Elimination half life in Sprague-Dawley rat at 15 mg/kg, po; format: ADME, organism-based; parameters: dose 15 mg/kg, route oral; conditions: in vivo, read-out: beta t1/2 (converted); outline: as §1
Streptococcus agalactiae [19] = experiment: Antibacterial activity against Streptococcus agalactiae after 48 hrs by agar dilution method; format: functional; outline: as §5
Escherichia coli [20] = experiment: Antibacterial activity against Escherichia coli at 320 ug/ml after 24 hrs by Oxford cup assay; format: functional; conditions: read-out: IZ; outline: as §4
[21] = AUC (0 to infinity) in Sprague-Dawley rat at 15 mg/kg, po; format: ADME, organism-based; parameters: time infinity, dose 15 mg/kg, route oral; conditions: plasma; outline: as §1
[22] = Cmax in Sprague-Dawley rat at 15 mg/kg, po; format: ADME, organism-based; parameters: dose 15 mg/kg, route oral; conditions: in vivo; outline: as §1
[23] = Clearance in Sprague-Dawley rat at 5 mg/kg, iv; format: ADME, organism-based; parameters: dose 5 mg/kg, route intravenous; conditions: in vivo; outline: as §1
[24] = AUC (0 to infinity) in Sprague-Dawley rat at 5 mg/kg, iv; format: ADME, organism-based; parameters: time infinity, dose 5 mg/kg, route intravenous; conditions: plasma; outline: as §1
[25] = Oral bioavailability in Sprague-Dawley rat at 15 mg/kg; format: ADME, organism-based; conditions: in vivo; outline: as §1
[26] = Cmax in Sprague-Dawley rat at 5 mg/kg, iv; format: ADME, organism-based; parameters: dose 5 mg/kg, route intravenous; conditions: in vivo; outline: as §1
[27] = Oral bioavailability in duck; format: ADME, organism-based; conditions: anas platyrhynchos, in vivo
[28] = Oral bioavailability in chicken; format: ADME, organism-based, Gallus gallus; conditions: in vivo

| SMILES | MRT [1] [h] | Tmax [2] [h] | Vd [3] [L/kg] | zone of inhibition at 320 µg/mL [4] [mm] | half-life [5] [h] | zone of inhibition at 160 µg/mL [6] [mm] | CL/F [7] [mL/min/kg] | MIC (Staphylococcus aureus [8]) [µg/mL] | zone of inhibition at 160 µg/mL (Staphylococcus aureus [9]) [mm] | zone of inhibition at 320 µg/mL (Streptococcus agalactiae [10]) [mm] | MRT [11] [h] | Tmax [12] [min] | Vdss (Rattus norvegicus) [L/kg] | zone of inhibition at 160 µg/mL (Streptococcus agalactiae [13]) [mm] | MIC (Escherichia coli [14]) [µg/mL] | zone of inhibition at 320 µg/mL (Staphylococcus aureus [15]) [mm] | zone of inhibition at 160 µg/mL (Escherichia coli [16]) [mm] | MIC [17] [µg/mL] | MIC (Streptococcus agalactiae [19]) [µg/mL] | zone of inhibition at 320 µg/mL (Escherichia coli [20]) [mm] | further results |
| --- | --- | --- | --- | --- | --- | --- | --- | --- | --- | --- | --- | --- | --- | --- | --- | --- | --- | --- | --- | --- | --- |
| C=C[C@]1(C)C[C@@H](OC(=O)CSc2nnc(N)s2)[C@]2(C)[C@H](C)CC[C@]3(CCC(=O)[C@H]32)[C@@H](C)[C@@H]1O | 2.84 | 0.75 | 0.92 | 15.2 | 3.4 | 12.8 | 10.2 | 0.5 (≈ 1.01 µM) | 13 | 17.3 | 8.42 | 4.8 | 5.14 | 15 | 8 (≈ 16.2 µM) | 15.6 | 12.4 | 1 (≈ 2.03 µM) | 0.25 (≈ 0.506 µM) | 14.3 | half-life [18]: 6.07 h; AUC(0-inf) [21]: 24600 ng·h/mL; Cmax [22]: 3070 ng/mL; clearance [23]: 5.41 mL/min/kg; AUC(0-inf) [24]: 15400 ng·h/mL; bioavailability [25]: 35.8%; Cmax [26]: 13600 ng/mL |
| C=C[C@]1(C)C[C@@H](OC(=O)CSc2nnc(NC(=O)CN3CCCCC3)s2)[C@]2(C)[C@H](C)CC[C@]3(CCC(=O)[C@H]32)[C@@H](C)[C@@H]1O | 2.88 | 0.75 | 1.02 | 17.4 | 3.89 | 14.5 | 10.4 | 0.5 (≈ 0.808 µM) | 13.8 | 17.7 | 7.91 | 4.8 | 4.91 | 13.5 | 16 (≈ 25.9 µM) | 18.8 | 11.7 | 1 (≈ 1.62 µM) | 0.5 (≈ 0.808 µM) | 13.3 | half-life [18]: 5.98 h; AUC(0-inf) [21]: 24100 ng·h/mL; Cmax [22]: 4650 ng/mL; clearance [23]: 5.9 mL/min/kg; AUC(0-inf) [24]: 14100 ng·h/mL; bioavailability [25]: 39.7%; Cmax [26]: 11300 ng/mL |
| C=C[C@]1(C)C[C@@H](OC(=O)CSCCN(CC)CC)[C@]2(C)[C@H](C)CC[C@]3(CCC(=O)[C@H]32)[C@@H](C)[C@@H]1O [TIAMULIN] |  |  |  | 15.6 |  | 13.9 |  | 0.5 (≈ 1.01 µM) | 16.9 | 16.1 |  |  |  | 14.6 | 16 (≈ 32.4 µM) | 17.2 | 13.6 | 2 (≈ 4.05 µM) | 0.5 (≈ 1.01 µM) | 15.8 |  |
| C=C[C@]1(C)C[C@@H](OC(=O)CSC(C)(C)CNC(=O)[C@H](N)C(C)C)[C@]2(C)[C@H](C)CC[C@]3(CCC(=O)[C@H]32)[C@@H](C)[C@@H]1O [VALNEMULIN] |  |  |  |  |  |  |  |  |  |  |  |  |  |  |  |  |  |  |  |  | bioavailability [27]: 36.7%; bioavailability [28]: 74% |

From ChEMBL document CHEMBL3286209, “Synthesis and biological activities of novel pleuromutilin derivatives with a substituted thiadiazole moiety as potent drug-resistant bacteria inhibitors” (J Med Chem, 2014)
